Experimental data: ChEMBL document CHEMBL1152460, “Phenotypic characterization of resistant Val36 variants of hepatitis C virus NS3-4A serine protease” (Antimicrob Agents Chemother, 2008)

Experiments:
NS3 protease [1] = biological target: NS3 protease (Hepacivirus C, UniProt C1KIQ2, R155K/V36M); assay: Inhibition of HCV genotype 1a NS3 protease V36M/R155K double mutant expressed in Escherichia coli BL21 (DE3); design: species or system Hepatitis C virus subtype 1a
Method in brief: (§1)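 NS3 protease domain (genotype 1a isolate 3201 or 1b isolate 3111) was expressed in E. coli BL21(DE3) with 5 h, 1 mM IPTG at 25°C, then purified by Talon and gel filtration. Enzyme was preincubated with 5 μM KK4A cofactor (10 min 25°C, 10 min 30°C), then inhibitor 60 min at 30°C, then 5 μM RET-S1 FRET substrate 20 min at 30°C. Substrate turnover was 10–20%. IC50(1 h) was fitted; 3–5 experiments, mean ± SD.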

Hepatitis C virus [2] = assay: Antiviral activity against HCV Con1-mADE replicon with NS3 serine protease V36M/R155T double mutation in human HuH7 cells after 48 hrs by RNA replicon assay relative to wild type; type: functional, Hepacivirus hominis, subtype 1b Con1-mADE, Huh-7
Method in brief: (§2)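 Stable genotype 1b Con1 subgenomic neo replicon cell lines carried three adaptive mutations. They were made by electroporating T7 runoff transcripts (ScaI-linearized template) into naive Huh-7 cells, selected with 0.5 mg/ml G418 and kept in 0.25 mg/ml. Mutations were confirmed by RT-PCR sequencing. EC50 came from a 48-h assay, at least three independent assays, mean ± SD. Fold change = variant mean EC50 / wild-type EC50.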

Hepatitis C virus [3] = assay: Inhibition of wild type HCV genotype 1b NS3 protease expressed in Escherichia coli BL21 (DE3); design: species or system Hepatitis C virus subtype 1b
Method in brief: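 NS3 protease domain (genotype 1a isolate 3201 or 1b isolate 3111) induced 5 h with 1 mM IPTG at 25°C and purified by Talon affinity and gel filtration. Preincubated with 5 μM KK4A cofactor peptide, then with inhibitor 60 min at 30°C. Then 20 min at 30°C with 5 μM RET-S1 FRET depsipeptide, reading product release at 10–20% turnover. IC50(1 h) by curve fit; 3–5 independent experiments, mean ± SD.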

Hepatitis C virus [4] = assay: Antiviral activity against HCV Con1-mADE replicon with NS3 serine protease V36M mutation in human HuH7 cells after 48 hrs by RNA replicon assay; type: functional, organism-based, Hepacivirus hominis; conditions: subtype 1b Con1-mADE, Huh-7, 48 h; method in brief: as §2
Hepatitis C virus [5] = assay: Antiviral activity against HCV Con1-mADE replicon with NS3 serine protease V36M mutation in human HuH7 cells after 48 hrs by RNA replicon assay relative to wild type; type: functional, Hepacivirus hominis, subtype 1b Con1-mADE, Huh-7; method in brief: as §2
NS3 protease [6] = biological target: NS3 protease (Hepacivirus C, UniProt C1KIQ2, V36M); assay: Inhibition of HCV genotype 1a NS3 protease V36M mutant expressed in Escherichia coli BL21 (DE3); design: species or system Hepatitis C virus subtype 1a; method in brief: as §1
NS3 protease [7] = biological target: NS3 protease (Hepacivirus C, UniProt C1KIQ2, V36L); assay: Inhibition of HCV genotype 1a NS3 protease V36L mutant expressed in Escherichia coli BL21 (DE3); design: species or system Hepatitis C virus subtype 1a; method in brief: as §1
Hepatitis C virus [8] = assay: Antiviral activity against HCV Con1-mADE replicon with NS3 serine protease V36A/R155T double mutation in human HuH7 cells after 48 hrs by RNA replicon assay; type: functional, organism-based, Hepacivirus hominis; conditions: subtype 1b Con1-mADE, Huh-7, 48 h; method in brief: as §2
Hepatitis C virus [9] = assay: Antiviral activity against HCV Con1-mADE replicon with NS3 serine protease V36G mutation in human HuH7 cells after 48 hrs by RNA replicon assay; type: functional, organism-based, Hepacivirus hominis; conditions: subtype 1b Con1-mADE, Huh-7, 48 h; method in brief: as §2
Hepatitis C virus [10] = assay: Antiviral activity against HCV Con1-mADE replicon with NS3 serine protease V36A mutation in human HuH7 cells after 48 hrs by RNA replicon assay; type: functional, organism-based, Hepacivirus hominis; conditions: subtype 1b Con1-mADE, Huh-7, 48 h; method in brief: as §2
Hepatitis C virus [11] = assay: Antiviral activity against HCV genotype 1 infected in patient assessed as logarithmic maximal reduction in plasma HCV RNA level at 750 mg dosed every 8 hrs measured after 14 days; type: functional, Hepacivirus hominis
Hepatitis C virus [12] = assay: Antiviral activity against HCV Con1-mADE replicon with NS3 serine protease V36M/R155K double mutation in human HuH7 cells after 48 hrs by RNA replicon assay; type: functional, organism-based, Hepacivirus hominis; conditions: subtype 1b Con1-mADE, Huh-7, 48 h; method in brief: as §2
Hepatitis C virus [13] = assay: Antiviral activity against HCV Con1-mADE replicon with NS3 serine protease V36M/A156T double mutation in human HuH7 cells after 48 hrs by RNA replicon assay relative to wild type; type: functional, Hepacivirus hominis, subtype 1b Con1-mADE, Huh-7
Method in brief: (§3)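 Stable HCV genotype 1b subgenomic replicon (Con1-mADE, neo) cell lines made by electroporating ScaI-linearized T7 runoff RNA into naïve Huh-7 cells; selected in 0.5 mg/ml G418, maintained in 0.25 mg/ml; NS3 substitutions confirmed by RT-PCR sequencing. EC50 from 48-h replicon RNA reduction assay, ≥3 independent experiments, mean ± SD; fold change = variant mean EC50 / wild-type mean EC50.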

Hepatitis C virus [14] = assay: Antiviral activity against HCV Con1-mADE replicon with NS3 serine protease V36A/R155K double mutation in human HuH7 cells after 48 hrs by RNA replicon assay; type: functional, organism-based, Hepacivirus hominis; conditions: subtype 1b Con1-mADE, Huh-7, 48 h; method in brief: as §2
Hepatitis C virus [15] = assay: Antiviral activity against HCV genotype 1 infected in patient assessed as log10 reduction in plasma HCV RNA level at 750 mg dosed every 8 hrs measured after 2 days; type: functional, Hepacivirus hominis
Hepatitis C virus [16] = assay: Antiviral activity against HCV Con1-mADE replicon with NS3 serine protease V36M/A156T double mutation in human HuH7 cells after 48 hrs by RNA replicon assay; type: functional, organism-based, Hepacivirus hominis; conditions: subtype 1b Con1-mADE, Huh-7, 48 h; method in brief: as §2
Hepatitis C virus [17] = assay: Antiviral activity against HCV Con1-mADE replicon with NS3 serine protease T54A mutation in human HuH7 cells after 48 hrs by RNA replicon assay; conditions: subtype 1b Con1-mADE, Huh-7, 48 h
Hepatitis C virus [18] = assay: Antiviral activity against HCV Con1-mADE replicon with NS3 serine protease V36A/T54A double mutation in human HuH7 cells after 48 hrs by RNA replicon assay relative to wild type; type: functional, Hepacivirus hominis, subtype 1b Con1-mADE, Huh-7; method in brief: as §3
Hepatitis C virus [19] = assay: Antiviral activity against HCV Con1-mADE replicon with NS3 serine protease V36A/T54A double mutation in human HuH7 cells after 48 hrs by RNA replicon assay; type: functional, organism-based, Hepacivirus hominis; conditions: subtype 1b Con1-mADE, Huh-7, 48 h; method in brief: as §2
Hepatitis C virus [20] = assay: Antiviral activity against HCV Con1-mADE replicon with NS3 serine protease V36L mutation in human HuH7 cells after 48 hrs by RNA replicon assay; type: functional, organism-based, Hepacivirus hominis; conditions: subtype 1b Con1-mADE, Huh-7, 48 h; method in brief: as §2
Hepatitis C virus [21] = assay: Antiviral activity against HCV Con1-mADE replicon with NS3 serine protease V36A/R155T double mutation in human HuH7 cells after 48 hrs by RNA replicon assay relative to wild type; type: functional, Hepacivirus hominis, subtype 1b Con1-mADE, Huh-7; method in brief: as §2
Hepatitis C virus [22] = assay: Inhibition of HCV genotype 1b NS3 protease V36A mutant expressed in Escherichia coli BL21 (DE3); design: species or system Hepatitis C virus subtype 1b; method in brief: as §1
Hepatitis C virus [23] = assay: Antiviral activity against HCV Con1-mADE replicon with NS3 serine protease V36M/R155K double mutation in human HuH7 cells after 48 hrs by RNA replicon assay relative to wild type; type: functional, Hepacivirus hominis, subtype 1b Con1-mADE, Huh-7; method in brief: as §2
Hepatitis C virus [24] = assay: Antiviral activity against HCV Con1-mADE replicon with NS3 serine protease V36L mutation in human HuH7 cells after 48 hrs by RNA replicon assay relative to wild type; type: functional, Hepacivirus hominis, subtype 1b Con1-mADE, Huh-7; method in brief: as §2
Hepatitis C virus [25] = assay: Antiviral activity against HCV Con1-mADE replicon with NS3 serine protease T54A mutation in human HuH7 cells after 48 hrs by RNA replicon assay relative to wild type
Hepatitis C virus [26] = assay: Antiviral activity against HCV Con1-mADE replicon with NS3 serine protease V36M/R155T double mutation in human HuH7 cells after 48 hrs by RNA replicon assay; type: functional, organism-based, Hepacivirus hominis; conditions: subtype 1b Con1-mADE, Huh-7, 48 h; method in brief: as §2
Hepatitis C virus [27] = assay: Antiviral activity against wild type Con1-mADE HCV replicon in human HuH7 cells after 48 hrs by RNA replicon assay; type: functional, organism-based, Hepacivirus hominis; conditions: subtype 1b Con1-mADE, Huh-7, 48 h; method in brief: as §2
Hepatitis C virus [28] = assay: Antiviral activity against HCV Con1-mADE replicon with NS3 serine protease V36A/R155K double mutation in human HuH7 cells after 48 hrs by RNA replicon assay relative to wild type; type: functional, Hepacivirus hominis, subtype 1b Con1-mADE, Huh-7; method in brief: as §2
Hepatitis C virus [29] = assay: Antiviral activity against HCV Con1-mADE replicon with NS3 serine protease V36A mutation in human HuH7 cells after 48 hrs by RNA replicon assay relative to wild type; type: functional, Hepacivirus hominis, subtype 1b Con1-mADE, Huh-7; method in brief: as §2
Hepatitis C virus [30] = assay: Antiviral activity against HCV Con1-mADE replicon with NS3 serine protease V36G mutation in human HuH7 cells after 48 hrs by RNA replicon assay relative to wild type; type: functional, Hepacivirus hominis, subtype 1b Con1-mADE, Huh-7; method in brief: as §3
Hepatitis C virus [31] = assay: Selectivity ratio of IC50 for HCV genotype 1b NS3 protease V36A mutant to IC50 for wild type HCV genotype 1b NS3 protease; design: species or system Hepatitis C virus subtype 1b
Method in brief: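 Purified genotype 1b NS3 protease domain (wild-type isolate 3111 or V36A), E. coli BL21(DE3)-expressed, preincubated with 5 μM KK4A cofactor peptide 10 min 25°C then 10 min 30°C; inhibitor 60 min 30°C; then 5 μM RET-S1 FRET depsipeptide 20 min 30°C, 10–20% turnover. IC50(1 h) fitted; fold change = variant/wild-type IC50, 3–5 independent experiments, mean ± SD.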

[32] = Inhibition of wild type HCV genotype 1a NS3 protease expressed in Escherichia coli BL21 (DE3) measured after 1 hr

Row | Compound | fold change (FC) (Hepatitis C virus [2]) | EC50 (Hepatitis C virus [4]) [µM] | fold change (FC) (Hepatitis C virus [5]) | EC50 (Hepatitis C virus [8]) [µM] | EC50 (Hepatitis C virus [10]) [µM] | EC50 (Hepatitis C virus [12]) [µM] | EC50 (Hepatitis C virus [14]) [µM] | EC50 (Hepatitis C virus [17]) [µM] | fold change (FC) (Hepatitis C virus [21]) | fold change (FC) (Hepatitis C virus [23]) | fold change (FC) (Hepatitis C virus [24]) | EC50 (Hepatitis C virus [26]) [µM] | EC50 (Hepatitis C virus [27]) [µM] | fold change (FC) (Hepatitis C virus [28]) | fold change (FC) (Hepatitis C virus [29]) | other results
1 | CCC[C@H](NC(=O)[C@@H]1[C@H]2CCC[C@H]2CN1C(=O)[C@@H](NC(=O)[C@@H](NC(=O)c1cnccn1)C1CCCCC1)C(C)(C)C)C(=O)C(=O)NC1CC1 [TELAPREVIR] | >62 | 3.4 | 7 | > 30 | 3.6 | 30 | 20 | 3 | >62 | 62 | 2.2 | > 30 | 0.49 | 40 | 7.4 | IC50 (NS3 protease [1]): 3.4 µM; IC50 (Hepatitis C virus [3]): 0.063 µM; IC50 (NS3 protease [6]): 0.27 µM; IC50 (NS3 protease [7]): 0.13 µM; EC50 (Hepatitis C virus [9]): 5.4 µM; Activity (Hepatitis C virus [11]): 4.65; fold change (FC) (Hepatitis C virus [13]): >62; Activity (Hepatitis C virus [15]): 3; EC50 (Hepatitis C virus [16]): > 30 µM; fold change (FC) (Hepatitis C virus [18]): 20.1; EC50 (Hepatitis C virus [19]): 9.7 µM; EC50 (Hepatitis C virus [20]): 1.1 µM; IC50 (Hepatitis C virus [22]): 0.23 µM; fold change (FC) (Hepatitis C virus [25]): 6.3; fold change (FC) (Hepatitis C virus [30]): 11.2; fold change (FC) (Hepatitis C virus [31]): 3.6; IC50 [32]: 0.05 µM
2 | NC(=O)c1ncn([C@@H]2O[C@H](CO)[C@@H](O)[C@H]2O)n1 [RIBAVIRIN] | 0.6 | 33 | 0.6 | 42 | 43 | 41 | 36 | 22 | 0.7 | 0.7 | 0.4 | 36 | 58 | 0.6 | 0.8 | 
